Results as given in ChEMBL document CHEMBL4706693, “Design and synthesis of a monocyclic derivative as a selective ACC1 inhibitor by chemical modification of biphenyl ACC1/2 dual inhibitors” (Bioorg Med Chem, 2021).
Values after ≈ are worked out from the molar mass of the structure shown. Active and inactive are the calls of the source. No cut-off for these calls is given here.

Key:
[1] = biological target: T1, Acetyl-CoA carboxylase 1 (Homo sapiens, UniProt Q13085); experiment: Inhibition of recombinant human N-terminal His6-tagged ACC1 expressed in baculovirus infected Sf9 insect cells using acetyl-CoA as substrate preincubated for 60 mins followed by substrate addition and measured after 30 mins Rapidfire-Mass spectrometry
How it was run: (§1)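 Human ACC1 or ACC2 from baculovirus-infected SF-9 cells (27 °C, 3 days), purified and dialyzed. Compound in DMSO diluted in 50 mM HEPES pH 7.5, 10 mM MgCl₂, 10 mM tripotassium citrate, 2 mM DTT, 0.001% fatty acid-free BSA. Enzyme and compound preincubated 60 min at room temperature. Substrate added: 50 mM KHCO₃, ATP, acetyl-CoA. Reaction ran 30 min at room temperature.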

[2] = biological target: T2, Acetyl-CoA carboxylase 2 (Homo sapiens, UniProt O00763); experiment: Inhibition of recombinant human N-terminal His6-tagged ACC2 expressed in baculovirus infected Sf9 insect cells using acetyl-CoA as substrate preincubated for 60 mins followed by substrate addition and measured after 30 mins Rapidfire-Mass spectrometry; how it was run: as §1
[3] = organism: Homo sapiens; experiment: Selectivity ratio of IC50 for inhibition of recombinant human N-terminal His6-tagged ACC2 expressed in baculovirus infected Sf9 insect cells to IC50 for inhibition of recombinant human N-terminal His6-tagged ACC1 expressed in baculovirus infected Sf9 insect cells
[4] = Inhibition of fatty acid synthesis in human HCT-116 cells assessed as reduction in [14C] acetic acid uptake preincubated for 60 mins followed by [14C]acetic acid addition and measured after 2 hrs by topcount scintillation counting method; type: functional, cell-based
How it was run: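 HCT-116 cells, 50,000/well, cultured overnight in RPMI with 10% FBS and penicillin/streptomycin at 37 °C, 5% CO₂. Compound added in RPMI with 0.1% fatty acid-free BSA for 60 min. Then 0.1 μCi/well [¹⁴C]acetic acid for 2 h at 37 °C. Cells washed with PBS and radioactivity counted. DMSO wells set as 0%; 100 nM reference inhibitor as 100%. IC50 is the mean of duplicates with 95% CI.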

[5] = Solubility of compound in pH 6.8 buffer; type: physicochemical
How it was run: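 Solubility measured at pH 6.8.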

[6] = Lipophilicity, log D of compound; type: physicochemical; details: octanol/water
[7] = Solubility of compound in pH 1.2 buffer; type: physicochemical
[8] = Permeability of compound at pH 7.4 by PAMPA; type: ADME; details: read-out: permeability
[9] = Permeability of compound at pH 5 by PAMPA; type: ADME; details: read-out: permeability
[10] = Metabolic stability in human liver microsomes; type: ADME, Microsome; details: read-out: Stabilty
[11] = Metabolic stability in mouse liver microsomes; type: ADME, Microsome; details: read-out: Stabilty
[12] = biological target: T3, Cytochrome P450 2C8 (Homo sapiens, UniProt P10632); experiment: Inhibition of CYP2C8 (unknown origin) relative to control; type: ADME
T3 sequence (P10632 whole entry): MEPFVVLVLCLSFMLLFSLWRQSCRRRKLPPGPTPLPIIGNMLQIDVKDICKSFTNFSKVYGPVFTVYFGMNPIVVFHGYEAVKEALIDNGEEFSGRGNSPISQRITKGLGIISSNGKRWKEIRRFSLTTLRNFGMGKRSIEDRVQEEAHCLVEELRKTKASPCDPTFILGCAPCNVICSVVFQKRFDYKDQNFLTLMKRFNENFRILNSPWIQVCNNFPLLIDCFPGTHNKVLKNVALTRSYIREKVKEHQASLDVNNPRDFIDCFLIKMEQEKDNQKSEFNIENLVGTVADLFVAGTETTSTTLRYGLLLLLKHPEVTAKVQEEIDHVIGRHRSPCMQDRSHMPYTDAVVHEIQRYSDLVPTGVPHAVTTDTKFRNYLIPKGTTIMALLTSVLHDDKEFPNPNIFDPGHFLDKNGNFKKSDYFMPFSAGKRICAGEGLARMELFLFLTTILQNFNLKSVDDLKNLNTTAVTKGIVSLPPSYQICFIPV

[13] = biological target: Cytochrome P450 2C9 (Homo sapiens, UniProt P11712); experiment: Inhibition of CYP2C9 (unknown origin) relative to control; type: ADME
[14] = AUC (0 to 8 hrs) in ICR mouse at 0.1 mg/kg, iv or 1 mg/kg, po; type: ADME, organism-based; set-up: dose 1 mg/kg; details: in vivo
How it was run: (§2)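 Male ICR mice, n = 3. Doses: 0.1 mg/kg i.v. and 1 mg/kg p.o. AUC covers 0–8 h.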

[15] = Oral bioavailability in ICR mouse at 1 mg/kg; type: ADME, organism-based; details: in vivo; how it was run: as §2
[16] = biological target: T1, Acetyl-CoA carboxylase 1; experiment: Inhibition of recombinant human N-terminal His6-tagged ACC1 expressed in baculovirus infected Sf9 insect cells at 10 uM using acetyl-CoA as substrate preincubated for 60 mins followed by substrate addition and measured after 30 mins Rapidfire-Mass spectrometry relative to control; details: time 90.0 min
[17] = biological target: T2, Acetyl-CoA carboxylase 2; experiment: Inhibition of recombinant human N-terminal His6-tagged ACC2 expressed in baculovirus infected Sf9 insect cells at 10 uM using acetyl-CoA as substrate preincubated for 60 mins followed by substrate addition and measured after 30 mins Rapidfire-Mass spectrometry relative to control; details: time 90.0 min
[18] = tested on: Mus musculus; experiment: Inhibition of fatty acid synthesis in human HCT-116 cells xenografted BALB/cA Jc1 nu/nu mouse assessed as reduction in malonyl-CoA concentration in tumor at 100 mg/kg, po administered as single dose measured after 2 to 16 hrs by RPLC-MS/MS analysis; type: functional, organism-based; details: time 2-16 hrs
How it was run: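 Female BALB/cA Jcl-nu/nu mice, 6 weeks old, carrying s.c. hind-flank HCT-116 xenografts (cells in HBSS with Matrigel). Mice randomized by tumor volume. Single oral dose of 100 mg/kg in 0.5% methyl cellulose, or vehicle. Tumors collected 2 and 16 h after dosing, snap-frozen and pulverized under liquid N₂. Malonyl-CoA measured by RPLC-MS/MS against a calibration curve with [¹³C₃]-malonyl-CoA as internal standard.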

Cytochrome P450 2C9, sequence (P11712 whole entry): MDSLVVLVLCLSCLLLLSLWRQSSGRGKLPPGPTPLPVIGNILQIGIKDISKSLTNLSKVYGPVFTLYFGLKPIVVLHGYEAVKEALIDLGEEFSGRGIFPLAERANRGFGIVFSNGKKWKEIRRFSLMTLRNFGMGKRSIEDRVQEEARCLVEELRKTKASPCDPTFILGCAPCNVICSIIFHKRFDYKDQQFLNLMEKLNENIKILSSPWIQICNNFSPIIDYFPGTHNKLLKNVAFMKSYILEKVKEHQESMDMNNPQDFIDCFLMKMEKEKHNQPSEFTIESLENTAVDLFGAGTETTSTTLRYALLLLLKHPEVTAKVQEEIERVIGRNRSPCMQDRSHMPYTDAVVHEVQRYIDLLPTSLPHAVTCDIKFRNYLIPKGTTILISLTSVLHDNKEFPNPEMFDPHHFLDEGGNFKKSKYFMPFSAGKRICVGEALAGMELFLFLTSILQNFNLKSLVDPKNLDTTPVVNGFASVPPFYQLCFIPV

Row | IC50 [1] [nM] | IC50 [2] [nM] | IC50 [4] [nM] | solubility [5] [µg/mL] | Compound | other results
1 | 60 | 150 |  |  | CC(=O)NC(C)c1ccc(-c2ccc(Oc3cccc(OCC4CC4)c3)cc2)cc1 (centres undefined) | Ratio IC50 [3]: 2.5
2 | 1200 | > 10000 | > 1000 |  | CC(=O)NC(C)c1ccc(OCc2ccc(Oc3cccc(OCC4CC4)c3)cn2)cc1 (centres undefined) | 
3 | 15 | > 10000 | 9.7 | < 0.21 | CC(=O)NC(C)c1ccc(OCc2c(F)cc(Oc3cccc(OCC4CC4)c3)cc2F)cc1 (centres undefined) | logD [6]: 5.01; solubility [7]: < 0.23 µg/mL; Papp [8]: 11.1 ×10⁻⁶ cm/s; Papp [9]: 34.6 ×10⁻⁶ cm/s; microsomal CLint [10]: 30 µL/min/mg; microsomal CLint [11]: 36 µL/min/mg; inhibition (INH) [12]: 31.4%; inhibition (INH) [13]: -22.7%; AUC(0-t) [14]: 1580 ng·h/mL; bioavailability [15]: 31.1%
4 | 120 | 210 |  |  | CCCCOc1cccc(Oc2ccc(-c3ccc(C(C)NC(C)=O)cc3)cc2)c1 (centres undefined) | 
5 | 39 | 20 |  |  | CC(=O)NC(C)c1ccc(Oc2ccc(Oc3cccc(OCC4CC4)c3)cc2)cc1 (centres undefined) | 
6 |  |  |  |  | CCCc1ccc(Oc2ccc(-c3ccc(C(C)NC(C)=O)cc3)cc2)cc1 (centres undefined) | inhibition [16]: 38%; inhibition [17]: 11%
7 | 38 | > 10000 | 70 | 1.5 (≈ 3.2 µM) | CC(=O)NC(C)c1ccc(OCc2c(F)cc(Oc3cccc(OCC4CC4)c3)cc2F)cn1 (centres undefined) | 
8 | 130 | 98 |  |  | COCCc1cccc(Oc2ccc(-c3ccc(C(C)NC(C)=O)cc3)cc2)c1 (centres undefined) | 
9 | 69 | > 10000 | 63 |  | CC(=O)NC(C)c1ccc(OCc2ccc(Oc3cccc(OCC4CC4)c3)cc2F)cc1 (centres undefined) | 
10 | 89 | > 10000 | 180 | 0.46 (≈ 0.98 µM) | CC(=O)NC(C)c1cnc(OCc2c(F)cc(Oc3cccc(OCC4CC4)c3)cc2F)cn1 (centres undefined) | 
11 | 220 | > 10000 | 420 |  | CC(=O)NC(C)c1ccc(OCc2ccc(Oc3cccc(OCC4CC4)c3)cc2)cc1 (centres undefined) | 
12 | 31 | > 10000 | 110 | 2.3 (≈ 4.9 µM) | CC(=O)NC(C)c1ccc(OCc2c(F)cc(Oc3cccc(OCC4CC4)c3)cc2F)nn1 (centres undefined) | 
13 | 17 | > 10000 | 24 | < 0.23 | CC(=O)NC(C)c1ccc(OCc2c(F)cc(Oc3cccc(OCC4CC4)c3)cc2F)nc1 (centres undefined) | logD [6]: 4.82; solubility [7]: < 0.23 µg/mL; Papp [8]: 68.3 ×10⁻⁶ cm/s; Papp [9]: 66.2 ×10⁻⁶ cm/s; microsomal CLint [10]: 12 µL/min/mg; microsomal CLint [11]: 17 µL/min/mg; inhibition (INH) [12]: 32%; inhibition (INH) [13]: -13.8%; AUC(0-t) [14]: 5350 ng·h/mL; bioavailability [15]: 70.5%; inhibition [18]: Active
14 |  |  |  |  | CCCOc1ccc(Oc2ccc(-c3ccc(C(C)NC(C)=O)cc3)cc2)cc1 (centres undefined) | inhibition [16]: 50%; inhibition [17]: 51%
15 |  | > 30000 |  |  | COCCc1ccc(Oc2ccc(-c3ccc(C(C)NC(C)=O)cc3)cc2)cc1 (centres undefined) | inhibition [16]: 49%; inhibition [17]: 6%
16 | 790 | > 10000 | 900 |  | CC(=O)NC(C)c1ccc(OCc2ccc(Oc3cccc(OCC4CC4)c3)nc2)cc1 (centres undefined) | 
